From the EternaBench riboswitch data come the findings set out here.

For the series, the system named is MS2 coat protein. Description: apparent Kd, MS2 coat protein; higher = weaker binding; RNA-MaP array; theophylline 2 mM where present. In short, it runs like this: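 Stalled E. coli RNA polymerase transcribed the designs on Illumina sequencing-chip clusters. SNAP-549-labelled MS2 coat protein was titrated from 0.7 or 1.5 nM, doubling to 3 µM, without and then with constant ligand, in 100 mM Tris-HCl pH 7.5, 80 mM KCl, 4 mM MgCl2, BSA, DTT, yeast tRNA and Tween-20. Per-cluster binding curves were fitted to green signal normalised to red-channel RNA signal and control-cluster median Fmax. The apparent Kd is the median of the filtered fits.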

The mark [1] stands for this setting: designed as: ON switch for theophylline, no ligand.
The mark [2] stands for this setting: ligand present: theophylline, designed as: ON switch for theophylline.
[3] abbreviates: designed as: OFF switch for theophylline, no ligand.
[4] abbreviates: ligand present: theophylline, designed as: OFF switch for theophylline.

Consider “ACUCUGUCGGGUGAUACCAGCCUCGGCACAUCUCGCGCCGAACAUGAGGAUCACCCAUGUGGCCCUUGGCAGCACAUGACAAAUC”, for which the apparent Kd (usually the concentration giving half-maximal binding under the conditions of the assay) by setting is: under setting [1], 328 nM; under setting [2], 83.1 nM. On to “ACAUGAGGAUCACCCAUGUAGUGGCACGAUACCAGCUGAUCCCGUGGCCCUUGGCAGCGUCCGGUGUGGUGCGCCGGGUUGGAGC”, for which the “apparent Kd” value reads like this: under setting [1], 49.1 nM; under setting [2], 61.7 nM. With “CGAACAAAACUAAAUAAACAACUGGGUGAUACCAGUACAUGUGCGUACCCUUGGCAGCAUCCGGCCACAUGAGGAUCACCCAUGU”, the “apparent Kd” value under setting [1] was found to be 64.7 nM and the “apparent Kd” value under setting [2] was 119 nM. As to “AUAUGAUCAUAGGAUACCAGAAAUGGUAUUCCUUUAUUUCUUACAUGAGGAUCACCCAUGUUCCCUUGGCAGCUUAUGAUCAUAU”, the “apparent Kd” value under setting [3] amounted to 126 nM and the “apparent Kd” value under setting [4] came to 115 nM. Take “CGAUCUUUCGAAAGAAGGAUCGAGUCUGAUACCAGAGACGAAAGUCUCCCUUGGCAGCAGUGCCAACAUGAGGAUCACCCAUGUA”: the “apparent Kd” value under setting [1] stood at 18.7 nM and the “apparent Kd” value under setting [2] stood at 21.1 nM. The corresponding values for “AUCGUACCUGAUGAUACCAGCAAGUGAUCAUAACAUGAGGAUCACCCAUGUAAUCAGUGAUGCCCUUGGCAGCAUAGUCGAUACA” are 164 nM and 99.8 nM. The corresponding values for “UUAGAUAUGACAGAUACCAGCGUGUUGUAGAACAUGAGGAUCACCCAUGUAGUGAUCAAGCGCCCUUGGCAGCUGGUAUGUUUGG” are 170 nM and 221 nM. “GUACAUGAGGAUCACCCAUGUGGUAGGGAUACCAGCCAGAAGAAAGGCCCUUGGCAGCUUGUAUUUAGUGUGGGUUUGUUUGUUC”: the “apparent Kd” value worked out at 23.4 nM under setting [3] and 54.9 nM under setting [4].

As for “UUCUACAUGAGGAUCACCCAUGUGGGUGAUACCAGCACUUUUUGGUGCCCUUGGCAGCACAUGAGAAUACCGUACGAUCGGCGAU”, the “apparent Kd” value runs as follows: under setting [1], 265 nM; under setting [2], 700 nM. The corresponding values for “UAACAUGAGGAUCACCCAUGUAUAGUCGAUACCAGCUCAAGGGAGAGCCCUUGGCAGCGACACUGGUAUCCAUGGGUGUGGAUAC” are 82.3 nM and 81.3 nM. Regarding “GAUGAACUAUUUGAUACCAGACCACAUGAGGAUCACCCAUGUGAGUUUCGUCCUUAGCCGGUCCCUUGGCAGCAAAUAGUUUAUC”, the “apparent Kd” value runs as follows: under setting [3], 16.9 nM; under setting [4], 52.5 nM. Take “GAGUUCCUGAGAGAUACCAGUGAGGCCACAUGAGGAUCACCCAUGUCCCUCACUCCGGCCCACCCUUGGCAGCUCGAAAGAUAUU”: the “apparent Kd” value is, setting by setting: under setting [3], 10.9 nM; under setting [4], 68.1 nM. Turning to “ACAUGAGGAUCACCCAUGUCUGCCUCGGAUACCAGCGGAAGAAAACGCCCUUGGCAGCCGAACAUGAGGAUCACCCAUGUAGGCU”, the “apparent Kd” value is, setting by setting: under setting [1], 48.2 nM; under setting [2], 56.8 nM.

For the sequence “ACAUGAGGAUCACCCAUGUCAAGGCACGAUACCAGCUGAUCCGGUGGCCCUUGGCAGCGUCACGUUUGGUCCCGCGGAUGACACG”, the “apparent Kd” value reads like this: under setting [1], 64.7 nM; under setting [2], 108 nM. Regarding “ACAUGAGGAUCACCCAUGUUCCUCAUUGAUACCAGUGAAUUUAGACGCCCUUGGCAGCGAGUUUUUUUAGAAGAAGUUUUUUUUU”, the “apparent Kd” value came out at 782 nM under setting [3] and 1070 nM under setting [4]. As to “ACAUGAGGAUCACCCAUGUCUGCCACUGAUACCAGCGGAAGCCCACGCCCUUGGCAGCAGAACAUGAGGAUCACCCAUGUAGGCU”, the “apparent Kd” value worked out at 232 nM under setting [1] and 198 nM under setting [2]. “UUAUUUAUAAUGGAUACCAGUGCUGUGGCCCGGCAUCCUGACAUGAGGAUCACCCAUGUGUACCCUUGGCAGCUGUUAUGGGUUU”: the “apparent Kd” value under setting [3] was found to be 22.6 nM. For “CAGCACAUGAGGAUCACCCAUGUGAGGGAUACCAGCUCAGGCGUGGGCCCUUGGCAGCUCUCUGGCUGACGAAAGUCAGCCUGUG”, the “apparent Kd” value was 13.2 nM under setting [1] and 16.7 nM under setting [2]. In the case of “CCUGCGUUUCUUUUCUUUCGCAGGAAUGAUACCAGUAGGGAAACCUACCCUUGGCAGCAUGGGACAUGAGGAUCACCCAUGUUAU”, the “apparent Kd” value runs as follows: under setting [1], 350 nM; under setting [2], 55.1 nM. Take “GGGUAAGAUCCGGAUACCAGCGAACAUGAGGAUCACCCAUGUGAAAUAAGAUAGAAUAAACGCCCUUGGCAGCCGAAAUAGAGUU”: the “apparent Kd” value reads like this: under setting [1], 77.3 nM; under setting [2], 30.1 nM. The corresponding values for “CGAAUACGAAUUGAUACCAGCAUGUUAACAUGAGGAUCACCCAUGUUAAGGAUAACAUAAUGCCCUUGGCAGCAACGUAAAUUCG” are 19.4 nM and 13.4 nM. Turning to “AGCGAUAUGCAUGAUACCAGCUACAUGAGGAUCACCCAUGUGCGUCAGAAAUGACUGUGUAGCCCUUGGCAGCAUAGAGCAUGUA”, the “apparent Kd” value under setting [3] worked out at 37.4 nM and the “apparent Kd” value under setting [4] was determined as 73.6 nM.
